Laboratory results published in ChEMBL document CHEMBL1156176, “Total synthesis, antiprotozoal and cytotoxicity activities of rhuschalcone VI and analogs” (Bioorg Med Chem, 2010).
In brackets after ≈: the same amount, converted by molar mass.

Legend:
[1] = test system: Parabodo caudatus; assay: Antiprotozoal activity against Bodo caudatus hrs by MTT assay; assay type: functional, organism-based; details: TDE = time-dependent effect
Procedure, shortened: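 B. caudatus adjusted to 1 × 10^5/mL in growth medium with penicillin/streptomycin/kanamycin, exposed 48 h at 37 °C/5% CO2 to serial dilutions (0.0001–1000 µg/mL final). MTT added for further 4 h, crystals dissolved in DMSO, absorbance 570 nm. LC50 (50% lethal concentration) from mean ± SD of triplicates.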

[2] = test system: Parabodo caudatus; assay: Antiprotozoal activity against Bodo caudatus after 48 hrs by MTT assay; assay type: functional
Procedure, shortened: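 B. caudatus from culture in cereal grass medium diluted 1:1 with water plus E. coli DH5a, kept at 30 °C; adjusted to 1 × 10^5/mL with penicillin, streptomycin and kanamycin added; exposed 48 h to serial dilutions (final 0.0001–1000 µg/mL) at 37 °C/5% CO2; MTT added for 4 h, crystals dissolved in DMSO, A570 read; LC50 from triplicate determinations.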

[3] = Cytotoxicity against BHK cells at 100 ug/ml after 48 hrs by MTT assay; assay type: cell-based, Mesocricetus auratus; details: hamster; for Activity: bhk, 48 h
Procedure, shortened: (§1)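 BHK cells (DMEM/F10 1:1, 10% fetal calf serum, penicillin/streptomycin, 37 °C/5% CO2) at 1 × 10^5/mL, adhered overnight, exposed 48 h to serial dilutions (0.0001–100 µg/mL in figure). MTT for 4 h, DMSO solubilisation, A570; survival vs untreated cells; CC50 from triplicate means ± SD.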

[4] = test system: Parabodo caudatus; assay: Antiprotozoal activity against Bodo caudatus at 0.6 mg/ml after 24 hrs by MTT assay; assay type: functional
Procedure, shortened: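 Bodo caudatus (maintained at 30 °C in cereal grass medium diluted 1:1 with water, fed E. coli DH5α, subcultured every 7–12 days); 10,000 protozoa per well with penicillin/streptomycin/kanamycin, exposed 24 h to 0.6 mg/mL final; CuSO4 at same concentration as positive control, 8% DMSO solvent control. MTT added, 2 h, DMSO-dissolved, A570 viability; triplicates; inhibition vs controls.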

[5] = Cytotoxicity against BHK cells after 48 hrs by MTT assay; assay type: cell-based, Mesocricetus auratus; details: hamster; procedure, shortened: as §1

Structure (SMILES)	Activity [1]	LC50 [2]	Activity [3]	Activity [4]	CC50 at 48 h [5]	CC50 at 48 h ([3]; BHK cells)
COc1cc(O)c(C(=O)/C=C/c2ccc(O)cc2)cc1-c1cc(/C=C/C(=O)c2ccc(O)cc2O)ccc1O	tde	118 µg/mL (≈ 226 µM)	Non-toxic	75%		
O=C(/C=C/c1ccc(O)c(-c2cc(C(=O)/C=C/c3ccc(O)cc3)c(O)cc2O)c1)c1ccccc1	tde	20.6 µg/mL (≈ 43 µM)	Non-toxic	75%		
CC(C)=CCc1c(O)ccc(C(=O)/C=C/c2ccc(O)cc2)c1O [ISOBAVACHALCONE]	tde	4.36 µg/mL (≈ 13.4 µM)		75%	86.9 µg/mL (≈ 268 µM)	
O=C(/C=C/c1ccc(O)c(-c2cc(C(=O)/C=C/c3ccc(O)cc3)c(O)cc2O)c1)c1ccc(O)cc1O [RHUSCHALCONE VI]	tde	53.3 µg/mL (≈ 104 µM)		75%		97.6 µg/mL (≈ 191 µM)
